In ChEMBL document CHEMBL1155470, “Colloid formation by drugs in simulated intestinal fluid” (J Med Chem, 2010):
Counter-ions that a name gives are not always drawn. One block for each molecule: values may come before it. Activity calls are given as the source filed them. The calls are words filed in the database; no cut-off is given here.

Assays:
[1] = Colloidal aggregation in fed state simulated intestinal fluid assessed as colloid radius at 50 uM by dynamic light scattering assay in presence of 1% DMSO; assay type: physicochemical; settings: simulated gi fluid
Method in brief: (§1)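 Concentrated DMSO stocks diluted into filtered FeSSIF: blank FeSSIF plus 15 mM sodium taurocholate and 3.75 mM lecithin, dissolved at 37 °C. Final DMSO 1% unless otherwise noted. Particle size by dynamic light scattering at 826.6 nm, detector at 90°, 100% laser power. Values are averages of three or more independent measurements at room temperature.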

Cruzipain [2] = molecular target: T1, Cruzipain (Trypanosoma cruzi, UniProt P25779); experiment: Inhibition of Trypanosoma cruzi cruzaine preincubated for 5 mins before substrate addition by fluorescence assay in absence of Triton X-100
Cruzipain [3] = molecular target: T1, Cruzipain; experiment: Inhibition of Trypanosoma cruzi cruzaine preincubated for 5 mins before substrate addition by fluorescence assay in presence of 0.01% Triton X-100
[4] = Colloidal aggregation in fed state simulated intestinal fluid assessed as colloid radius at 20 uM by dynamic light scattering assay in presence of 1% DMSO; assay type: physicochemical; settings: simulated gi fluid; method in brief: as §1
[5] = Colloidal aggregation in fed state simulated intestinal fluid by dynamic light scattering-based beads autocorrelation assay in presence of 1% DMSO; assay type: physicochemical; settings: simulated gi fluid
Method in brief: (§2)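 FeSSIF samples examined by DLS (826.6 nm laser, 90° detector, room temperature), comparing autocorrelation curves with blank FeSSIF. The micelle background was checked with 200 nm calibration beads diluted in FeSSIF. Drug samples were made by diluting DMSO stocks into filtered FeSSIF (15 mM taurocholate, 3.75 mM lecithin).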

[6] = Colloidal aggregation in fed state simulated intestinal fluid assessed as colloid radius at 10 uM by dynamic light scattering assay in presence of 1% DMSO; settings: simulated gi fluid
[7] = Colloidal aggregation in fed state simulated intestinal fluid at 550 uM by dynamic light scattering-based beads autocorrelation assay in presence of 2.75% DMSO; assay type: physicochemical; settings: simulated gi fluid; method in brief: as §2
[8] = Colloidal aggregation in fed state simulated intestinal fluid by dynamic light scattering assay in presence of 0.25% DMSO; assay type: physicochemical; settings: simulated gi fluid; method in brief: as §1
[9] = Colloidal aggregation in fed state simulated intestinal fluid by dynamic light scattering assay in presence of 2.75% DMSO; assay type: physicochemical; settings: simulated gi fluid; method in brief: as §1
[10] = Colloidal aggregation in fed state simulated intestinal fluid assessed as colloid radius at 550 uM by dynamic light scattering assay in presence of 2.75% DMSO; settings: simulated gi fluid
[11] = Colloidal aggregation in fed state simulated intestinal fluid by dynamic light scattering assay in presence of 0.6% DMSO; assay type: physicochemical; settings: simulated gi fluid; method in brief: as §1
[12] = Colloidal aggregation in fed state simulated intestinal fluid assessed as colloid radius at 120 uM by dynamic light scattering assay in presence of 1% DMSO; assay type: physicochemical; settings: simulated gi fluid; method in brief: as §1
[13] = Colloidal aggregation in fed state simulated intestinal fluid assessed as colloid radius at 500 uM by dynamic light scattering assay in presence of 1% DMSO; assay type: physicochemical; settings: simulated gi fluid; method in brief: as §1
[14] = Colloidal aggregation in fed state simulated intestinal fluid assessed as colloid radius at 600 uM by dynamic light scattering assay in presence of 6% DMSO; settings: simulated gi fluid
[15] = Colloidal aggregation in fed state simulated intestinal fluid by dynamic light scattering assay in presence of 6% DMSO; assay type: physicochemical; settings: simulated gi fluid; method in brief: as §1
[16] = Colloidal aggregation in fed state simulated intestinal fluid at 600 uM by dynamic light scattering-based beads autocorrelation assay in presence of 6% DMSO; assay type: physicochemical; settings: simulated gi fluid; method in brief: as §2
[17] = Binding affinity to beta-lactamase AmpC at 700 uM after 30 mins by SDS-PAGE
Method in brief: (§3)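 Cosedimentation in FeSSIF, with and without 2 μg AmpC β-lactamase added per sample. Samples centrifuged at 16000g for 30 min at room temperature. Supernatant removed completely; pellets resuspended in DMSO plus 50 mM KPi pH 7.0 and run on SDS-PAGE. Protein detected by silver staining. Drug-only pellets included as background controls.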

[18] = Colloidal aggregation in fed state simulated intestinal fluid assessed as colloid radius at 100 uM by dynamic light scattering assay in presence of 1% DMSO; assay type: physicochemical; settings: simulated gi fluid; method in brief: as §1
[19] = Colloidal aggregation in fed state simulated intestinal fluid by dynamic light scattering assay in presence of 0.5% DMSO; assay type: physicochemical; settings: simulated gi fluid; method in brief: as §1
[20] = Colloidal aggregation in phosphate buffer at 200 uM by transmission electron microscopy in presence of 0.2% DMSO; assay type: physicochemical
Method in brief: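 Drug DMSO stocks diluted into 50 mM phosphate buffer. Samples adsorbed ~30 s onto glow-discharged formvar/carbon-coated copper grids and negatively stained with 2% ammonium molybdate. Imaged by transmission electron microscopy at 80 kV, standard magnification 25 000.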

[21] = Colloidal aggregation in fed state simulated intestinal fluid at 700 uM by transmission electron microscopy in presence of 3% DMSO; assay type: physicochemical; settings: simulated gi fluid
Method in brief: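 Drug DMSO stocks diluted into FeSSIF. Samples adsorbed ~30 s onto glow-discharged formvar/carbon-coated copper grids and negatively stained with 2% ammonium molybdate. Viewed by transmission electron microscopy at 80 kV, standard magnification 25 000, calibrated with catalase crystals and ferritin.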

[22] = Colloidal aggregation in fed state simulated intestinal fluid assessed as colloid radius at 600 uM by dynamic light scattering assay in presence of 3% DMSO; assay type: physicochemical; settings: simulated gi fluid; method in brief: as §1
[23] = Colloidal aggregation in fed state simulated intestinal fluid by dynamic light scattering assay in presence of 3% DMSO; assay type: physicochemical; settings: simulated gi fluid; method in brief: as §1
[24] = Aggregation-based binding affinity to beta-lactamase AmpC at 700 uM in fed state simulated intestinal fluid after 30 mins by silver staining in presence of 3% DMSO; method in brief: as §3

T1 sequence (P25779 whole entry): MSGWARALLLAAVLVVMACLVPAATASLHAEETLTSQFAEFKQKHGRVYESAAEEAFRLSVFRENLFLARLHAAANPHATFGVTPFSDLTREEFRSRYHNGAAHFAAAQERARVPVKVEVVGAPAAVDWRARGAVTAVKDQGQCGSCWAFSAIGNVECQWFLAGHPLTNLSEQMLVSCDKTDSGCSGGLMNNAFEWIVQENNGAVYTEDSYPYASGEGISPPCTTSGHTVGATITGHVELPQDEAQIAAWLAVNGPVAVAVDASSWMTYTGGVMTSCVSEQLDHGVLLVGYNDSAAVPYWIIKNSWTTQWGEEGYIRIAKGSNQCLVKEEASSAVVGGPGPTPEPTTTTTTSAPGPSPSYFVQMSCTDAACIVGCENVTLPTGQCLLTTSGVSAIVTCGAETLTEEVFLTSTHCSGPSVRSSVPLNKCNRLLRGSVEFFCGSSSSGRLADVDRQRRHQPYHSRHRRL

SMILES: O=C(Nc1cccc2c(=O)cc(-c3nnn[nH]3)oc12)c1ccc(OCCCCc2ccccc2)cc1
Activity [1]: 1167.7 nm
IC50 (Cruzipain [2]): 7 µM
IC50 (Cruzipain [3]): 68 µM

SMILES: Cc1c(O)cccc1C(=O)N[C@@H](CSc1ccccc1)[C@H](O)CN1C[C@H]2CCCC[C@H]2C[C@H]1C(=O)NC(C)(C)C
IC50 (Cruzipain [2]): 144 µM
IC50 (Cruzipain [3]): > 300 µM
Activity [4]: 690.7 nm

SMILES: Cc1c(C)c2c(c(C)c1OC(=O)c1cccnc1)CC[C@@](C)(CCC[C@H](C)CCC[C@H](C)CCCC(C)C)O2 (racemic)
Activity [5]: Active
Activity [1]: 55.7 nm
Activity [6]: 104.1 nm
IC50 (Cruzipain [2]): 98 µM
IC50 (Cruzipain [3]): > 400 µM

SMILES: CCCCc1oc2ccccc2c1C(=O)c1cc(I)c(OCCN(CC)CC)c(I)c1 [AMIODARONE HYDROCHLORIDE]
IC50 (Cruzipain [2]): 4 µM
IC50 (Cruzipain [3]): 206 µM

SMILES: CCOc1nc2cccc(C(=O)OC(C)OC(=O)OC3CCCCC3)c2n1Cc1ccc(-c2ccccc2-c2nnn[nH]2)cc1 (stereo unspecified) [CANDESARTAN CILEXETIL]
Activity [7]: Active
Activity [8]: 50 µM
Activity [9]: 550 µM
Activity [1]: 38.8 nm
IC50 (Cruzipain [2]): 42 µM
IC50 (Cruzipain [3]): 168 µM
Activity [10]: 50.1 nm

SMILES: Cc1ccc(-c2cc(C(F)(F)F)nn2-c2ccc(S(N)(=O)=O)cc2)cc1 [CELECOXIB]
Activity [11]: 120 µM
Activity [12]: 161.8 nm
IC50 (Cruzipain [2]): 126 µM
IC50 (Cruzipain [3]): > 400 µM

SMILES: C(=C\c1ccccc1)/CN1CCN(C(c2ccccc2)c2ccccc2)CC1 [CINNARIZINE]
IC50 (Cruzipain [2]): 124 µM
IC50 (Cruzipain [3]): > 300 µM

Second part, the molecule after the results:

Activity [13]: 29.2 nm
SMILES: CN(C)CCCN1c2ccccc2Sc2ccc(Cl)cc21.Cl [CHLORPROMAZINE HYDROCHLORIDE]

Activity [14]: 103.7 nm
Activity [15]: 600 µM
Activity [16]: Active
Activity [6]: 356.1 nm
IC50 (Cruzipain [2]): 6 µM
IC50 (Cruzipain [3]): 40 µM
SMILES: CC(C)/N=c1\cc2n(-c3ccc(Cl)cc3)c3ccccc3nc-2cc1Nc1ccc(Cl)cc1 [CLOFAZIMINE]

IC50 (Cruzipain [2]): 123 µM
IC50 (Cruzipain [3]): > 300 µM
SMILES: COC(=O)[C@H](c1ccccc1Cl)N1CCc2sccc2C1 [CLOPIDOGREL BISULFATE]

Activity [17]: inactive
Activity [18]: 195.1 nm
Activity [19]: 100 µM
Activity [20]: Active
Activity [21]: Active
Activity [22]: 62.8 nm
Activity [5]: Active
IC50 (Cruzipain [2]): 122 µM
IC50 (Cruzipain [3]): > 200 µM
Activity [23]: 600 µM
Activity [24]: Active
SMILES: CC(C)Nc1cccnc1N1CCN(C(=O)c2cc3cc(NS(C)(=O)=O)ccc3[nH]2)CC1.CS(=O)(=O)O [DELAVIRDINE MESYLATE]
